“Also recorded” adds a separate entry of the source.
Assays:
[1] = system: DOX/MDA-MB-468 cells; assay: MTT cytotoxicity in drug-resistant DOX/MDA-MB-468 cell line; format: cell-based; conditions: read-out: IC50 DOX/MDA-MB-468, drug-resistant DOX/MDA-MB-468 cells
[2] = biological target: EGFR tyrosine kinase (Homo sapiens, UniProt P00533); assay: In vitro EGFR tyrosine kinase activity; format: biochemical; conditions: read-out: EGFR ± SD IC50
[3] = system: P-glycoprotein; assay: Quantitative real time PCR for P-glycoprotein; format: cell-based; conditions: MDA-MB-468/ADR cells, 72 h, in comparison to the control (1)
Summary of the method: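 P-gp gene expression measured by real-time RT-PCR in 1 × 10⁵ MDA-MB-468 cells. Cells exposed to test compound at 0.125, 0.250, 0.500 and 1.000 μM for 72 h. Expression reported as fold change relative to untreated control, set at 1.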

[4] = system: NCI 60 cancer cell lines; assay: NCI 60 cell panel anti-proliferative assay; format: cell-based, human; conditions: 10 μM single dose
[5] = system: HOP-92; assay: NCI 60 SRB assay; format: cell-based; conditions: Homo sapiens, HOP-92, read-out: growth inhibition
[6] = system: male Wistar rats; assay: Toxicological study / calculation of LD50; format: in vivo, rat
Summary of the method: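 Adult male Wistar rats, 200 ± 20 g, acclimatised 7 days at 22 ± 3 °C under a natural light cycle and fasted 18 h before dosing. Single dose of test compound in 0.5 mL DMSO. Five dose levels given to groups of five rats.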

[7] = system: MDA-MB-468 cells; assay: Cell cycle analysis; format: cell-based; conditions: for cell cycle arrest (in words): MDA-MB-468
Summary of the method: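 Cells plated at 4 × 10⁶ per T75 flask and treated with test compound for 24 and 48 h. Harvested by trypsinisation, washed in PBS and fixed in ice-cold absolute alcohol. DNA stained with a commercial cell-cycle DNA reagent kit per the maker's instructions. Phase distribution determined by flow cytometry.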

[8] = system: MDA-MB-468 cells; assay: Annexin-V-FITC/PI apoptosis assay; format: cell-based
Summary of the method: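 MDA-MB-468 cells seeded at 4 × 10⁶ per T75 flask and exposed to test compound for 24 and 48 h, with a DMSO control. Cells trypsinised; 0.5 × 10⁶ cells washed twice in PBS and stained with 5 μl annexin V-FITC plus 5 μl PI in 1× binding buffer, 15 min, room temperature, dark. Read by flow cytometry; early, late and total apoptotic fractions scored.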

Compound | IC50 [1] [nM] | IC50 [2] [nM] | MDA-MB-468 P-glycoprotein fold change [3] [fold] | cell growth inhibition ([4]; some melanoma, ovarian, renal and breast cancer cell lines) | inhibition at 10 µM [5] [%] | antiproliferative activity (in words) ([4]; most of the cancer cell lines) | time to death ([6]; 1000 mg kg^−1) [days] | toxic signs ([6]; 1000 mg kg^−1, after intraperitoneal injection) | effect on the animals ([6]; doses 55, 90 and 100 mg kg^−1) | cell cycle arrest (in words) [7] | cells in S phase (%DIP S) ([7]; MDA-MB-468, compound at its IC50, control 22.98%) [%] | cells in G1 phase (%DIP G1) ([7]; MDA-MB-468, compound at its IC50, control 52.76%) [%] | cell cycle arrest (in words) ([7]; listed as 16a) | apoptosis induction (in words) ([8]; MDA-MB-468) | late cellular apoptosis ([8]; MDA-MB-468, IC50 of compound, DMSO control 0.27%) [%] | early/primary apoptosis ([8]; MDA-MB-468, IC50 of compound, DMSO control 0.39%, lower right quadrant) [%] | total apoptosis ([8]; MDA-MB-468, IC50 of compound, DMSO control 2.09%) [%] | late apoptosis ([8]; MDA-MB-468, IC50 of compound, control 0.25%, upper right quadrant) [%]
N-(4-(4-Chlorophenyl)-6-(4-cyano-5-(2,4-dichlorophenyl)-3-oxo-2,3-dihydro-1H-pyrazol-1-yl)-7H-pyrazolo[3,4-d]pyrimidin-3-yl)benzamide [Compound 15] | 267 | 135 ± 6 | 0.301 | above 100% | – | – | – | – | – | – | – | – | – | – | – | – | – | –
CSc1nc(-c2ccc(Cl)cc2)c2c(NC(=O)c3ccccc3)nnc-2[nH]1 [Compound 6, N-(4-(4-Chlorophenyl)-6-(methylthio)-7H-pyrazolo[3,4-d]pyrimidin-3-yl)benzamide] | – | – | – | – | > 100 | poor antiproliferative activity | – | – | – | – | – | – | – | – | – | – | – | –
Ethyl 1-(3-benzamido-4-(4-chlorophenyl)-7H-pyrazolo[3,4-d]pyrimidin-6-yl)-5-(2,4-dichlorophenyl)-3-oxo-2,3-dihydro-1H-pyrazole-4-carboxylate [Compound 16] | 844 | 34 ± 2 | 0.449 | – | – | – | ≤ 7 | abdominal muscle contractions and ataxia signs | does not produce any significant effect | cell cycle arrest at the S phase; also recorded: G1 and S phases arrest pattern | 28.16 | 57.41 | induce cell cycle arrest with concurrent increase in G1 and S population | increased the percentage of apoptotic cells in a time-dependent manner | 54.61 | 18.08 | 46.59 | 31.47

— publication PMC10774712 (RSC Advances, 2024)
